These results are taken from PubChem BioAssay AID1242 (PCMD, 2008).

Among all 120,000 compounds or so, about 20 (0.02%) were called active.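 The calls were made as follows: active = inhibition above 30.3% in the primary screen of four-compound pools, then above 30% when the compound was retested; inconclusive = passed the primary limit but could not be retested; inactive = the rest.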 Only a selection was taken, and actives are over-represented in it overall.

The assay in a line: clotrimazole potentiators killing C. albicans biofilm, primary screen, 4-compound mixtures (AID 1242).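 Also: compounds exposed to preformed 24 h biofilms for 48 h; 0% = untreated biofilm control and 100% = clotrimazole plus chlorhexidine kill blank.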 To be noted: C. albicans biofilm persisters + clotrimazole, fluorescence viability, primary screen in compound mixtures, stronger effect = higher value; at 7.6 µM unless noted. In a few lines: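 Incubation: 24 h biofilm formation, then 48 h compound exposure, 37 °C | Material: C. albicans biofilms | Buffer or medium: RPMI/MOPS medium, pH 7.0 | Measured by: 2-h Alamar Blue fluorescence, 535/590 nm excitation/emission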
As to `CC1Cc2ccccc2N1S(=O)(=O)c1ccc(Cl)nc1` (stereo unspecified), the inhibition – broadly, the relative decrease from the control value, in per cent – is 14.3% (inactive). Next, `Cc1cc2nc(C(F)(F)F)cc(-c3cccs3)n2n1`: 8.23% (inactive); `COc1ccc(C(=O)C2CCCN(C(=O)c3cc4nc(C)cc(C)n4n3)C2)cc1F` (stereo unspecified): 16.6% (inactive). In the case of `CCOC(=O)C1(Cc2cccc(OC)c2)CCN(C(C)COC)CC1` (stereo unspecified), the inhibition was 14.5% (inactive). The result for `NCC(=O)c1cccc2ccc[n+]([O-])c12` reads 12.9% (inactive). The result for `N=c1c2c3c(sc2ncn1N)CCCC3` reads 20.4% (inactive). The result for `CCOC(=O)CN1CCC(c2ccccc2)CC1` reads 13.7% (inactive). For the compound `Cc1cc(N)n(-c2ccc(S(=O)(=O)N3CCCC3)cc2[N+](=O)[O-])n1`, the inhibition was 11.7% (inactive). The result for `CC(=O)c1cccc(-n2nnnc2SCC(=O)NNC(=O)C2CCCCC2)c1` reads 5.73% (inactive); that for `C/C(=N/Nc1ccc(Cl)cc1)c1cnnc(-c2ccccc2)n1`, 7.24% (inactive).

With `COc1ccc(Cl)cc1N(CC(=O)N/N=C/c1ccc(OCC(N)=O)cc1)S(C)(=O)=O`, the inhibition was 20.2% (inactive). On to `S=C(NCCc1ccccc1)N1CCn2cccc2C1c1ccncc1` (stereo unspecified), for which the inhibition is 11.1% (inactive). In the case of `COc1ccccc1C(c1nnnn1CC1CCCO1)N1CCN(c2ccccc2)CC1` (stereo unspecified), the inhibition was 29.3% (inactive). On to `COc1ccc(NC(=O)CSc2nnc(-c3ccccc3F)n2C2CC2)cc1S(N)(=O)=O`, for which the inhibition is 7.66% (inactive). Take `O=C(Cn1c(N2CCN(C/C=C/c3ccccc3)CC2)nc2ccccc21)c1ccccc1`: the inhibition is 9.46% (inactive).

With `CCC(C)(C)NC(=O)CN(C(=O)CCC(=O)Nc1cc(C)ccn1)c1ccc2c(c1)OCCO2`, the inhibition was 1.7% (inactive). In the case of `Cc1ccc(OCC(=O)NC(C)c2ccccc2)c([N+](=O)[O-])n1` (stereo unspecified), the inhibition is 8.35% (inactive). On to `CCc1cc2c(=O)c(-c3nc4ccccc4n3C)c(CCCC(=O)O)oc2cc1OC(=O)C(C)(C)C`, for which the inhibition was 14.2% (inactive). The result for `COC(=O)Cc1ccc(NC(=S)NCc2ccco2)cc1` reads 1.39% (inactive); that for `Cc1ccc(Cl)cc1NC(=O)C1CCN(S(C)(=O)=O)CC1`, -19.3% (inactive); that for `CSc1nc(C)nc(C2CC2)c1C#N`, 26.1% (inactive).

Take `CCc1nc2sc(C(=O)O)c(N)c2c2c1CCCC2`: the inhibition is 17.7% (inactive). Next, `O=C1Nc2cc(Cl)c(Cl)cc2N(O)N1c1ccccc1Cl`: 16.7% (inactive); `CC1=CC=CC2=N/C(=N\S(=O)(=O)c3ccc(F)cc3F)c3ccccc3CN12`: 14.1% (inactive). `NNC(=O)c1cccc(COCC(F)(F)C(F)F)c1`: the inhibition is 11.2% (inactive).

Take `CC(C)(C)n1nc2c(c1NC(=O)c1cc3ccccc3o1)CSC2`: the inhibition is 8.07% (inactive).

For the compound `CC(=O)NC(=S)Nc1ccc(NC(=O)c2cccnc2)cc1`, the inhibition is 26.7% (inactive). Next, `CN(c1ccccc1)S(=O)(=O)c1ccc(Cl)c(C(=O)OCC(N)=O)c1`: 9.93% (inactive); `COc1ccc2nc(Nc3nc(-c4ccncc4)cs3)sc2c1`: 12.3% (inactive). As to `COCCCNC(=O)Cn1c(=O)n(Cc2ccccc2Cl)c(=O)c2cc(OC)c(OC)cc21`, the inhibition was 5.13% (inactive). The result for `COc1ccc(N=C(C)c2sc3ccccc3c2O)cc1` reads 24.2% (inactive); that for `Cc1ccc(Cl)c(OCC(=O)NN2CCN(C)CC2)c1`, 16.5% (inactive); that for `CC1=C(C)CC(C(=O)NC(C)CCc2ccccc2)C(C(=O)O)C1` (stereo unspecified), -32% (inactive). With `C/C(CCc1ccccc1)=N\NC(=O)c1ccc(CN2CCOCC2)cc1`, the inhibition is 20.4% (inactive).

For the compound `COc1ccc(S(=O)(=O)N(C)CC(=O)N2CCCC2)cc1Cl`, the inhibition was 15.4% (inactive). Next, `COc1ccc(/C=N/NC(=O)CNC(=O)c2ccc(S(=O)(=O)N3CCCC3)cc2)c(OC)c1`: 1.69% (inactive); `O=C(Cc1ccc(F)cc1)N/N=C/c1ccc2c(c1)OCO2`: -22.6% (inactive); `Cc1nnc(Nc2ccccc2F)s1`: 16.6% (inactive). With `CCC(=O)c1ccc(N2CCN(C(=O)c3cc([N+](=O)[O-])ccc3F)CC2)c(F)c1`, the inhibition is -4.84% (inactive).

On to `Cn1c(SCC(=O)NC2CCCCC2)nnc1-c1ccc(N)cc1`, for which the inhibition was 21.9% (inactive). `COc1ccc(C(=O)NCC(=O)N/N=C/c2ccc([N+](=O)[O-])s2)cc1OC`: the inhibition is 20.6% (inactive). Regarding `C/C(=N/OC(=O)c1c(-c2c(F)cccc2Cl)noc1C)c1cnccn1`, the inhibition was 10.3% (inactive). Consider `CC(=O)N/C(=C\c1ccc(F)cc1)C(=O)NC(Cc1ccccc1)C(=O)O` (stereo unspecified), for which the inhibition was 14.6% (inactive). Next, `N#Cc1c(NCCO)ccc([N+](=O)[O-])c1NCCO`: 15.9% (inactive); `Nn1c(SCc2ccccc2)nnc1C1CCCCC1`: 25.1% (inactive); `Cc1ccc(C(=O)O)cc1N1C(=O)CCCC1=O`: 29.3% (inactive). Next, `O=C(O)CC/C(=N\NC(=O)c1ccc(F)cc1)c1ccc(Br)cc1`: 0.26% (inactive); `O=C1COc2ccc(C(=O)COC(=O)c3cccnc3Cl)cc2N1`: 3.67% (inactive). Regarding `Cn1c(=O)c2c(ncn2CC(=O)N/N=C/c2cn[nH]c2-c2ccc(F)cc2)n(C)c1=O`, the inhibition is 8.1% (inactive). Next, `CCOC(=O)c1c(CN(C)C)n(-c2ccccc2)c2cc(Br)c(O)cc12`: 6.02% (inactive).

On to `O=C(NCCN1CCOCC1)c1ccc2c(c1)N(Cc1ccc(Cl)cc1)CCS2`, for which the inhibition is -21.2% (inactive).

For `Cc1cccc(NC(=S)NCCc2ccc(F)cc2)c1C`, the inhibition is 13.3% (inactive).

With `Cc1ccc(N2C(=O)SC(N(CC(=O)O)c3ccc(C)cc3)C2=O)cc1` (stereo unspecified), the inhibition is 30.1% (inactive).

Consider `COc1cc(OC)c(C(=O)OCC(=O)N2CC(=O)Nc3ccccc32)cc1OC`, for which the inhibition is 16% (inactive). For `Cc1nn(C)c(C)c1CN(C(=O)CCc1nnc(Cc2c[nH]c3ccccc23)o1)C(C)C`, the inhibition is 21.1% (inactive). For the compound `C/C(=N\NC(=O)c1cccnc1)c1ccc(-c2ccccc2)cc1`, the inhibition is 11.8% (inactive). Turning to `Cc1ccc(S(=O)(=O)N(CC(=O)NN=C2CCN(C)CC2)c2ccc(F)cc2)cc1`, the inhibition is 12.2% (inactive). Turning to `CC(CO)(CO)NC(=O)c1ccc(=O)[nH]n1`, the inhibition was 20.4% (inactive). The result for `NNC(=O)C1CC(O)CN1S(=O)(=O)c1ccc(Cl)cc1` (stereo unspecified) reads -0.83% (inactive). Turning to `Cc1ccccc1NC(=O)NNC(=O)OC(C)(C)C`, the inhibition was 17.1% (inactive). Next, `COc1ccc(C(=O)CSc2nnnn2C)c(OC)c1`: 0.17% (inactive); `CC(=O)Nc1ccc(S(=O)(=O)NC2(C(F)(F)F)C(=O)NC(C)=C2C#N)cc1` (stereo unspecified): 25.1% (inactive); `O=C(Nc1nnc(C2CC2)s1)C1=NN(C2CCS(=O)(=O)C2)C(=O)CC1` (stereo unspecified): 7.46% (inactive).

Regarding `COc1cccc(/C=C/C(=O)Nc2ccc3c(c2)OCCO3)c1`, the inhibition is 21.2% (inactive). Next, `O=C(CC1CCCCC1)NCc1ccc(F)cc1`: 14.7% (inactive); `Cc1ccc(CN2CCN(Cc3ccc(OCCO)cc3)CC2CCO)o1` (stereo unspecified): 19.8% (inactive).

As to `COC(=O)c1cc(C(=O)OCC(=O)Nc2cc(C)on2)cc([N+](=O)[O-])c1`, the inhibition is 19.1% (inactive). Next, `Cc1nc(=O)c(-c2ccccc2)c(C)n1-c1ccc(Br)cc1`: 15.2% (inactive); `O=C(CCc1ccccc1)NCCc1cccs1`: 19.8% (inactive). Consider `Cc1ccc(C(=O)NNc2ncnc3ccccc23)cc1`, for which the inhibition was 25.7% (inactive).

With `CCOC(=O)C1CCN(c2ncnc3c2c(-c2ccccc2)cn3-c2ccc(C)cc2)CC1`, the inhibition is 10.1% (inactive). On to `O=C1CC(Cc2ccc(Cl)cc2)C(=O)N1c1cc(Cl)ccn1` (stereo unspecified), for which the inhibition is 15.9% (inactive). Next, `CCc1ccccc1NC(=O)CSc1nnc(CCNC(=O)OC(C)(C)C)o1`: 24.5% (inactive); `O=C(O)c1cccc(NC(=O)c2cc(-c3cccc(Cl)c3)nc3ccccc23)c1`: 16.3% (inactive); `Cn1cnnc1SCC(=O)Nc1ccc(N2CCOCC2)cc1`: 1.33% (inactive). In the case of `COc1c(C)cc(C(=O)C2CCCN(S(=O)(=O)c3c(C)noc3C)C2)cc1C` (stereo unspecified), the inhibition is 2.3% (inactive).

On to `COc1cc(N2C(=O)c3ccccc3C2=O)c(Cl)cc1C(=O)OCC(=O)N1CCOCC1`, for which the inhibition is 3.87% (inactive).

For `COc1ccc(CCNC(=O)C(=O)Nc2ccc3nc4n(c(=O)c3c2)CCCCC4)cc1OC`, the inhibition is 5.01% (inactive).

As to `O=C(O)c1ccc(/C=N/NC(=S)NCc2ccccc2)cc1`, the inhibition was 10.6% (inactive). The result for `COc1ccc(-c2[nH]ncc2CN(Cc2nccn2C)C(C)C)cc1F` reads 6.59% (inactive); that for `Cc1ccc(NC(=O)c2ccccn2)cc1S(=O)(=O)N1CCOCC1`, 7.29% (inactive); that for `Cc1ccc(NC(=S)N(CCN(C)C)Cc2cccs2)cc1C`, 17.2% (inactive). Consider `O=[N+]([O-])c1cccc2ncccc12`, for which the inhibition is 12.4% (inactive).

Consider `COc1cccc(N2C(=O)CC(N3CCc4ccccc4C3)C2=O)c1` (stereo unspecified), for which the inhibition is 17.8% (inactive). Next, `CCOc1cc(NC(=S)NCc2ccco2)c(OCC)cc1NC(=O)c1ccco1`: 2.67% (inactive). With `N/C(=N\OC(=O)c1ccc2c(c1)OCO2)c1ccc(Br)cc1`, the inhibition is 8.49% (inactive). In the case of `CC(=O)Cn1ncc(N2CCOCC2)c(Br)c1=O`, the inhibition was -3.05% (inactive). The result for `Cn1nnnc1SCC(=O)NNC(=O)c1ccc(Br)cc1` reads 11.2% (inactive); that for `CCCCN(C(=O)COc1ccc(NC(C)=O)cc1)C1CCS(=O)(=O)C1` (stereo unspecified), 12.9% (inactive). Next, `O=C(c1cn2ccccc2n1)N1CCc2c([nH]c3ccccc23)C1c1ccccn1` (stereo unspecified): 0.31% (inactive); `O=c1[nH]c(N2CCN(Cc3ccc4c(c3)OCO4)CC2)nc2c1CCCC2`: 6.65% (inactive); `CCOC(=O)c1c(-c2cccc(N)c2)cn2ccccc12`: 6.08% (inactive). The result for `O=C(Nc1ccc2c(c1)C(=O)OC2)Nc1cccc2ccccc12` reads -1.47% (inactive). With `CC(Oc1ccc(Br)cc1Br)C(=O)NC1CCCC1` (stereo unspecified), the inhibition is 19.2% (inactive). The result for `COc1ccc(CC(=O)NCC(=O)N/N=C/c2cc(Br)ccc2OC)cc1` reads 19.3% (inactive); that for `CCOC(=O)/C(C#N)=C/c1ccc(N2CCCCC2)cc1`, 16.2% (inactive).
